Like-named read-outs stand apart in the source and are kept apart here.
What was measured:
Type in all cases: cell-based
[1] = system: HUVEC; test: MTT cytotoxicity assay, HUVEC; conditions: read-out: IC50 HUVEC
Procedure, shortened: (§1)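 MTT viability assay run in parallel on MCF-7, HeLa and non-cancerous HUVEC cells. Test concentrations: benzimidazole derivatives at 50–250 μM and benzothiazole derivatives at 5–100 μM. IC50 derived from the MTT read-out.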

[2] = system: HeLa; test: MTT cytotoxicity assay, HeLa; conditions: read-out: IC50 HeLa
Procedure, shortened: as §1

[3] = system: MCF-7; test: MTT cytotoxicity assay, MCF-7
Procedure, shortened: as §1

[4] = read-out: IC50 MCF-7, MTT, MCF-7 cells

Compound | IC50 ([1]; MTT, non-cancerous HUVEC line) | IC50 ([2]; MTT, HeLa cells) | IC50 [3, 4] | IC50 ([1]; Homo sapiens, HUVEC) | IC50 ([2]; Homo sapiens, HeLa) | IC50 ([3]; Homo sapiens, MCF7, read-out: IC50 MCF-7)
N#Cc1ccc(COC[C@H]2O[C@@H](n3c(NCc4ccc(Cl)c(Cl)c4)nc4c(N)ncnc43)[C@H](O)[C@@H]2O)cc1 [VER-155008] | 150 ± 2.23 µM | 55.26 ± 0.25 µM | 23.9 ± 1.09 µM | – | – | –
COc1cccc2c1C(=O)c1c(O)c3c(c(O)c1C2=O)C[C@@](O)(C(=O)CO)C[C@@H]3O[C@H]1C[C@H](N)[C@H](O)[C@H](C)O1 [Doxorubicin] | – | – | – | 93 ± 0.54 µM | 1.45 ± 0.15 µM | 17.44 ± 0.04 µM
Nc1c(C(=O)Nc2ccc(F)cc2)sc2nc(-c3cccs3)cc(C(F)(F)F)c12 [FDI-6] | 240.3 ± 1.14 µM | 18.9 ± 0.89 µM | 25.8 ± 2.41 µM | – | – | –
